Experimental data taken from ChEMBL document CHEMBL1144813, “4'-Methyl-4,5'-bithiazole-based correctors of defective delta F508-CFTR cellular processing” (Bioorg Med Chem Lett, 2008).
Calls of active or inactive are those of the source. No cut-off for these calls is given here.

How the values were obtained:
Assay type in all cases: cell-based
[1] = molecular target: Cystic fibrosis transmembrane conductance regulator (Homo sapiens, UniProt P13569, F508DEL); test: Corrector activity at human CFTR deltaF508 mutant expressed in FRT cells assessed as iodide influx; conditions: read-out: Kd
Summary of the method: (§1)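 FRT epithelial cells stably co-expressing human ΔF508-CFTR and halide sensor YFP-H148Q/I152L; grown 24 h at 37°C, then 20 h with compound. PBS wash, then forskolin 20 μM plus genistein 50 μM for 20 min. Fluorescence read 2 s baseline, then 12 s after iodide-substituted PBS addition; influx rate from exponential fit of final 11.5 s, normalized to initial fluorescence; DMSO vehicle negative control.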

[2] = tested on: Cystic fibrosis transmembrane conductance regulator (Homo sapiens), P13569 [F508del]; test: Corrector activity at human CFTR deltaF508 mutant expressed in FRT cells assessed as iodide influx at 10 uM; summary of the method: as §1
[3] = tested on: Cystic fibrosis transmembrane conductance regulator (Homo sapiens), P13569 [F508del]; test: Corrector activity at human CFTR deltaF508 mutant expressed in FRT cells assessed as iodide influx at 25 uM; summary of the method: as §1

Sequence of Cystic fibrosis transmembrane conductance regulator (Homo sapiens), P13569 [F508del] (P13569 as listed by the source): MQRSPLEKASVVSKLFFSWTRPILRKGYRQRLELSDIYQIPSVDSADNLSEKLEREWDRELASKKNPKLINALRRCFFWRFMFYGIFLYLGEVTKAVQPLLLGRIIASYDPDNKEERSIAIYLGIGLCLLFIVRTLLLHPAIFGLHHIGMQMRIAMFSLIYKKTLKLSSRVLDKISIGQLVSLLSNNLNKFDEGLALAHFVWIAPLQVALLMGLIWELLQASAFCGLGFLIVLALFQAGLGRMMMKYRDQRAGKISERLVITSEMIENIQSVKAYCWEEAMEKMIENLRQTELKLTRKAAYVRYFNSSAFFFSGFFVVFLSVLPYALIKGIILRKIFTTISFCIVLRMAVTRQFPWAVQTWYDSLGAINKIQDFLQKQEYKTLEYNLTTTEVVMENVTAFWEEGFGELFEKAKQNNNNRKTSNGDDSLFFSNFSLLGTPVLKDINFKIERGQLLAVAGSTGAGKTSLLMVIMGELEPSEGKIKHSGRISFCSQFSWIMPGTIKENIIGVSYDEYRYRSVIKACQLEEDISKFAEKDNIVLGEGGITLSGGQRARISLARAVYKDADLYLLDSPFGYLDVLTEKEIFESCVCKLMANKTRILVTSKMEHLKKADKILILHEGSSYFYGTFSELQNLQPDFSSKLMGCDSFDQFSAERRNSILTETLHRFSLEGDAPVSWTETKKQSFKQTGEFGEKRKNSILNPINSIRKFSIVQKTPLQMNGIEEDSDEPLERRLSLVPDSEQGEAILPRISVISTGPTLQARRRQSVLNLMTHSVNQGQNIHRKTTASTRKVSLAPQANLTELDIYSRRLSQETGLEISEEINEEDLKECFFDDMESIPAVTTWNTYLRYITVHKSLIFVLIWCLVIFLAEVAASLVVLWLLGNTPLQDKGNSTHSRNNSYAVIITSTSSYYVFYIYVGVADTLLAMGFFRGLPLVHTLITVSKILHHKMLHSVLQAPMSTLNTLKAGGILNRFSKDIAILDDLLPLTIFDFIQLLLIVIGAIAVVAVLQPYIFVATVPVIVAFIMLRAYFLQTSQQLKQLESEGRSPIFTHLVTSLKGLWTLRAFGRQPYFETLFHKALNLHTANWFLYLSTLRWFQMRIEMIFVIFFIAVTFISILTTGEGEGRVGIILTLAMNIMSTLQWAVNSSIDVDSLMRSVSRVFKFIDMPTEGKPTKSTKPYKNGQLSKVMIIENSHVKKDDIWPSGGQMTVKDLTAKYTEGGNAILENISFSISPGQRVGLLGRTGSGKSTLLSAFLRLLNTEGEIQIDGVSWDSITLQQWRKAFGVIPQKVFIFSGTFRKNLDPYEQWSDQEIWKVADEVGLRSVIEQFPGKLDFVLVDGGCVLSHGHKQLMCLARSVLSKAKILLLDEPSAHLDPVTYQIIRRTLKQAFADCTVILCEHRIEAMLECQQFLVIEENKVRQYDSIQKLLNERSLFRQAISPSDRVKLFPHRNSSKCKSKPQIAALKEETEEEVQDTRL
Sequence of Cystic fibrosis transmembrane conductance regulator (P13569 as listed by the source): as above

EC50 [1] | Activity [2] | Activity [3] | SMILES
0.7 µM |  |  | COc1ccc(Cl)cc1Nc1nc(-c2sc(NC(=O)C(C)(C)C)nc2C)cs1
1.1 µM |  |  | CCCCCCC(=O)Nc1nc(C)c(-c2csc(Nc3cc(OC)ccc3OC)n2)s1
1.1 µM |  |  | Cc1ccc(Nc2nc(-c3sc(NC(=O)c4ccc(Cl)cc4)nc3C)cs2)cc1
0.8 µM |  |  | CCOc1ccccc1Nc1nc(-c2sc(NC(=O)C(C)(C)C)nc2C)cs1
 | Active | Active | Cc1nc(NC(=O)c2ccccc2)sc1-c1csc(Nc2cccc(Cl)c2Cl)n1
1.1 µM |  |  | COc1ccc(OC)c(Nc2nc(-c3sc(NC(=O)c4ccc(Cl)cc4)nc3C)cs2)c1
0.9 µM | Active | Active | COc1ccc(Cl)cc1Nc1nc(-c2sc(NC(=O)c3ccccc3)nc2C)cs1
0.8 µM |  |  | Cc1nc(NC(=O)c2ccc([N+](=O)[O-])cc2)sc1-c1csc(Nc2ccc(Cl)cc2)n1
 | Active | Active | COc1c(Cl)cccc1Nc1nc(-c2sc(NC(=O)c3ccccc3)nc2C)cs1
1.1 µM |  |  | Cc1nc(NC(=O)c2ccc(Cl)cc2)sc1-c1csc(Nc2ccc(Cl)cc2)n1
